Compound activity from PubChem.
Shown are actives, neighbours in structure and some others; about 1.4% of the full set was active somewhere.
HKDC1 inhibitor – blocks human hexokinase HKDC1 activity | recombinant HKDC1, G6PDH/diaphorase resazurin coupled fluorescence | inhibition, % at 20 µM | Q2TB90 | actives 0.16% (n = 340,000);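 active = inhibition above about 35% when tested at 20 µM, limit read from the data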
Target sequence (Q2TB90 whole entry, looked up): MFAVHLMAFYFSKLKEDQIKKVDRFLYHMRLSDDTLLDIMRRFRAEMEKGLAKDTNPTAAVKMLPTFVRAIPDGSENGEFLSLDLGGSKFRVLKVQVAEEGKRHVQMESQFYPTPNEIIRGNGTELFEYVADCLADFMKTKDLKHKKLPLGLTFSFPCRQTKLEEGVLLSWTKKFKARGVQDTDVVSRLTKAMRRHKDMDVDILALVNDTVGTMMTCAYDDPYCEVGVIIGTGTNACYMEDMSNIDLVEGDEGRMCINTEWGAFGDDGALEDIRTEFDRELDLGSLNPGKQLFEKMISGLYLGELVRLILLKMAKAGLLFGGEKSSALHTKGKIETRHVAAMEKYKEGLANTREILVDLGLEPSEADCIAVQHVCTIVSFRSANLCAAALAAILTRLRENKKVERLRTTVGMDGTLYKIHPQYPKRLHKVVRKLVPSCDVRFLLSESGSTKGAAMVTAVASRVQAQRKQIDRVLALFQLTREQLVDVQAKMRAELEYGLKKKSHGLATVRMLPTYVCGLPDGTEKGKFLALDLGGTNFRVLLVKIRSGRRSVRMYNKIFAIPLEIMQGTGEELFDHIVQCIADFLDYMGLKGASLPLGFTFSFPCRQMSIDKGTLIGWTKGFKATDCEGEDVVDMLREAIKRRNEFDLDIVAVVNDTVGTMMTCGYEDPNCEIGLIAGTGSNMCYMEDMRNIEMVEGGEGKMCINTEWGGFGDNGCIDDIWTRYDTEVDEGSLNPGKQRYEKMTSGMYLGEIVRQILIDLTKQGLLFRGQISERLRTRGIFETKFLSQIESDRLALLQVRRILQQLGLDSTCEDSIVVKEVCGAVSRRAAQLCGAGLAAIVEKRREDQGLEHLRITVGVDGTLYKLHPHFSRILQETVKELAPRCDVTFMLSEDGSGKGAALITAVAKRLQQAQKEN
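Material: recombinant HKDC1 hexokinase; Amount: HKDC1 at 5 µg/mL; Medium: Tris pH 8.0 buffer with MgCl2, Tween-20, BSA, BME; Schedule: 90 min reaction incubation at room temperature, dark; Technique: coupled resazurin fluorescence, excitation 525 nm, emission 613 nm.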
UBC9 SUMO inh – blocks human SUMOylation mediated by UBC9; actives 0.36% (n = 290,000); HTRF SUMOylation assay, SAE1/SAE2 + UBC9, in vitro; AID 2006; inhibition, % at 35 µM; in the data active = inhibition above about 50%, passing the limit was not always enough
Apaf1 inhib – inhibitors of human Apaf-1 apoptosome | O14727 | reconstituted apoptosome caspase-3 activity, DEVD-Rh110 fluorescence | inhibition, % at 20 µM | actives 0.71% (n = 330,000) | AID 489030; active = inhibition of at least 40% at 20 µM
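Material: reconstituted apoptosome with Apaf-1, cytochrome c, caspase-9, procaspase-3, dATP; medium: pH 7.5 Hepes buffer with CHAPS, BSA, DTT; also added: cytochrome c and DEVD-Rh110 substrate; timing: 30 min plus 50 min, RT; signal: Rh110 fluorescence intensity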
GSTO1 inh – GSTO1 inhibition, counter-screen for RBBP9 inhibitors; P78417; actives 1.1% (n = 300,000); recombinant GSTO1, activity-based probe fluorescence polarization; inhibition, % at 5.96 µM;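 active = inhibition above the campaign mean inhibition plus 3 SD, cut at about 35% in these data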
DTT redox prof – compounds producing H2O2 with reducing agent – biochemical, NIH compound library profiling, artefact control for MLSCN library redox annotation, primary screen. DTT-dependent redox cycling H2O2, phenol red/HRP absorbance; 100% = 100 µM peroxide control, 0% = buffer. AID 878. actives 0.03% (n = 200,000). activation, % at 10 µM;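 active = activation of at least 50% relative to the plate's high and low controls in the primary single-dose screen; inactive = activation below 50%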;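 note: compound incubated with DTT at 0.8 mM final as the reducing agent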
GSTO1 confirm – confirmation of human GSTO1 inhibitors | shares compounds with GSTO1 inh | recombinant GSTO1, probe fluorescence polarization | inhibition, % at 5.96 µM | actives 54% (n = 2,400) | AID 2176;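 active = inhibition above the primary screen's cutoff, its mean inhibition plus 3 SD, cut at about 35% in these data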;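 note: loss of polarization as inhibitors block binding of rhodamine sulfonate ester activity probe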
GSTO1 recomb ABPP – inhibitors of recombinant human GSTO1. shares compounds with GSTO1 inh. gel ABPP SE-Rh probe fluorescence. inhibition, % at 1 µM. actives 30% (n = 130);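 active = inhibition of the enzyme GSTO1 above about 75%, limit read from the data; inactive = inhibition below that limit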
Large screens that a line does not name were inactive (follow-up assays come after a bar, where shown).

COc1cccc(CC(=O)NN2C(=O)NC3(CCCCC3)C2=O)c1	none (no result: UBC9 SUMO inh, GSTO1 inh, DTT redox prof)
O=C(NCc1ccc2c(c1)OCO2)c1nnc(Cc2ccc(Cl)cc2)o1	GSTO1 inh 59 | GSTO1 confirm inactive
O=C(CCNC(=O)c1ccco1)NCc1ccc(C(=O)O)cc1	none (no result: UBC9 SUMO inh, GSTO1 inh, DTT redox prof)
CC(C)(C)OC(=O)N[C@@H](C(=O)OC(C)(C)C)c1ccc2c(c1)OCO2	none (no result: UBC9 SUMO inh, GSTO1 inh, DTT redox prof)
CC1CCc2c(sc3nc(C(C)(C)C)nc(N4CCN(C(=O)CCl)CC4)c23)C1 (configuration not stated)	GSTO1 inh 73.5 (no result: DTT redox prof) | GSTO1 confirm 73.5 | GSTO1 recomb ABPP inactive
CC(=O)c1cccc(Oc2cc(NN3CCCCC3)c([N+](=O)[O-])cc2[N+](=O)[O-])c1	GSTO1 inh 44.2 (no result: DTT redox prof) | GSTO1 confirm inactive
O=C(O)c1ccc(N=Nc2c(O)ccc3ncccc23)cc1	GSTO1 inh 60.2 (no result: DTT redox prof) | GSTO1 confirm 41.4
CC(=O)c1c(C)oc2c1C(=O)c1ccccc1C2=O	GSTO1 inh 46 (no result: Apaf1 inhib) | GSTO1 confirm 56
O=C(c1cc2cc(Cl)ccc2[nH]1)N1CCN(c2ccccn2)CC1	none (no result: DTT redox prof)
N#Cc1ccccc1OCC(=O)Nc1c(C(=O)C2CC2)oc2ccccc12	GSTO1 inh 81 | GSTO1 confirm 98
COc1ccc(/C(N)=N/OC(=O)CC2CCCCC2)cc1	none (no result: DTT redox prof)
Cc1cccc(NC(=O)Cn2nnc(C(=O)Nc3ccc(F)c(Cl)c3)c2N)c1	GSTO1 inh 42.6 (no result: DTT redox prof) | GSTO1 confirm inactive
Nc1cc(-c2ccncc2)c[nH]c1=O	GSTO1 inh 42 | GSTO1 confirm inactive
Cn1c(CNC(=O)CNS(=O)(=O)c2ccc(F)cc2F)cc(=O)n(C)c1=O	none (no result: DTT redox prof)
Cc1cccc(N(Cc2cc(=O)[nH]c3ccccc23)C(=O)CCl)c1	GSTO1 inh 90 (no result: DTT redox prof) | GSTO1 confirm 91 | GSTO1 recomb ABPP 76
CCOC(=O)c1ccccc1NC(=O)COC(=O)CCC(=O)c1ccc(C)cc1	none (no result: UBC9 SUMO inh, DTT redox prof)
COc1cccc(-c2nc(CCl)cs2)c1	GSTO1 inh 83.2 | GSTO1 confirm 94.6 | GSTO1 recomb ABPP inactive
O=C1c2ccccc2C(=O)C2OC12 (configuration not stated)	GSTO1 inh 76 (no result: HKDC1 inhibitor, DTT redox prof) | GSTO1 confirm inactive
Cc1ccc(C=Nc2ccc(N(C)C)cc2)o1	Apaf1 inhib 51.1, GSTO1 inh 82.6 | GSTO1 confirm inactive
CCc1ccc(-c2nc(CCl)cs2)cc1	GSTO1 inh 92.3 | GSTO1 confirm 97.9 | GSTO1 recomb ABPP 81.0
CC(=O)OCCNc1cc(N2CCN(C)CC2)c2noc3c2c1C(=O)c1ccccc1-3	none (no result: Apaf1 inhib, GSTO1 inh)
CC(C)c1cc(=O)oc2c3c4c(cc12)CCCN4CCC3	none
N#C/C(=C\c1ccc([N+](=O)[O-])o1)c1nc2ccccc2[nH]1	none
CCc1ccccc1NC(=O)C(CC)Sc1nc2cc3c(cc2c(=O)n1Cc1ccco1)OCO3 (configuration not stated)	none
Nc1nc2c(s1)CCc1c-2cnn1-c1ccccc1	Apaf1 inhib 93, GSTO1 inh 72 | GSTO1 confirm 71
CS(=O)(=O)N1CCC(C(=O)Nc2ccccc2F)CC1	none
O=C(CCl)Nc1cc(-c2ccccc2)nn1-c1ccccc1	GSTO1 inh 65 | GSTO1 confirm 89
Cc1ccccc1-c1cc(C(=O)NCc2cccc(C(F)(F)F)c2)nn1CC1CC(c2cccc([N+](=O)[O-])c2)=NO1 (configuration not stated)	none (no result: UBC9 SUMO inh, DTT redox prof)
O=C(CSc1ccc(Cl)cc1)NC1=NN(c2ccccc2)C(=O)C1	GSTO1 inh 42.1 (no result: DTT redox prof) | GSTO1 confirm inactive
COc1ccc(OC)c(S(=O)(=O)Nc2ccc(O)c3ccccc23)c1	GSTO1 inh 60 | GSTO1 confirm inactive
Cc1cc([N+](=O)[O-])c2c(c1C)C1C=CCC1C(c1ccccn1)N2 (configuration not stated)	GSTO1 inh 52 (no result: HKDC1 inhibitor) | GSTO1 confirm inactive
Cc1ccccc1OCCOc1ccccc1C=C(C#N)C#N	none (no result: HKDC1 inhibitor, Apaf1 inhib)
Cc1cc(Cl)n2c(nc3cc(F)c(F)cc32)c1C#N	none (no result: Apaf1 inhib, GSTO1 inh)
CC(C)C(=O)Nc1ccc(C(=O)NNC(=S)NC(=O)c2ccco2)cc1	GSTO1 inh 45.5 (no result: DTT redox prof) | GSTO1 confirm inactive
CCCCCCCCCCCC1=C(O)C(=O)C=C(O)C1=O	GSTO1 inh 79 (no result: UBC9 SUMO inh, Apaf1 inhib, DTT redox prof) | GSTO1 confirm 66
O=C(CCl)N(c1ccccc1)C1CCS(=O)(=O)C1 (configuration not stated)	GSTO1 inh 79 | GSTO1 confirm 85 | GSTO1 recomb ABPP inactive
Cc1ccc(-c2cc(NC(=O)CCl)n(-c3ccccc3)n2)cc1	GSTO1 inh 73 | GSTO1 confirm 86
COC1=CC(=O)C(O)=C(CCCCCCC/C=C/CCCCCCCC2=C(O)C(=O)C=C(OC)C2=O)C1=O	GSTO1 inh 91 (no result: UBC9 SUMO inh, DTT redox prof) | GSTO1 confirm 90
Cc1ccn2cc(-c3ccc(O)c(O)c3)nc2c1	GSTO1 inh 60 (no result: DTT redox prof) | GSTO1 confirm inactive
CCN(CC)c1ccc(C=Nc2ccc(N(C)C)cc2)c(O)c1	Apaf1 inhib 44.5, GSTO1 inh 65.7 | GSTO1 confirm inactive
C=C(C)CNC(=O)c1ccc2nc(Cc3ccc(OC)cc3)oc2c1	none (no result: DTT redox prof)
O=C(CCl)N1CCN(CC(=O)N2CCCC2)CC1	GSTO1 inh 82 (no result: DTT redox prof) | GSTO1 confirm 81 | GSTO1 recomb ABPP inactive
NC(=O)C1CCCN(C(=O)c2ccc(NC(=O)c3cccs3)cc2)C1 (configuration not stated)	none (no result: UBC9 SUMO inh, GSTO1 inh, DTT redox prof)
O=C(CN1CCCC1)Nc1c(C(=O)C2CC2)oc2ccccc12	none (no result: DTT redox prof)
COc1cccc(NC(=O)NC2(C(F)(F)F)Oc3ccccc3O2)c1	GSTO1 inh 41 | GSTO1 confirm inactive
O=C(NN=Cc1ccc(O)cc1)c1ccccc1NS(=O)(=O)c1cccs1	none (no result: UBC9 SUMO inh, GSTO1 inh, DTT redox prof)
COc1ccc(NC(=O)c2ccccc2NC(=O)c2ccccc2)cc1	none (no result: DTT redox prof)
C/C(=N\NC(=O)c1cc2ccccc2cc1O)c1ccccn1	none (no result: UBC9 SUMO inh, DTT redox prof)
COc1ccc(S(=O)(=O)Nc2ccc(Cc3ccncc3)cc2)cc1C	none (no result: DTT redox prof)
Cc1cc(C)n2c(=O)c3ccc(Cl)cc3nc2c1C#N	GSTO1 inh 53 | GSTO1 confirm inactive
O=C(COc1ccc2c(c1)oc(=O)c1ccccc12)NCCCN1CCOCC1	none (no result: DTT redox prof)
COc1ccc(CCNC(=O)CCC(=O)N2CCOc3ccc(Cl)cc32)cc1OC	none (no result: DTT redox prof)
Cn1nc(C(=O)NCC2CCCO2)c2ccccc2c1=O (configuration not stated)	GSTO1 inh 75 | GSTO1 confirm inactive
CCNc1ccc(Br)cc(C(=O)/C=C/c2ccc(Cl)cc2Cl)c1=O	GSTO1 inh 42.6 | GSTO1 confirm inactive
CC(Nc1cccc2ccccc12)C(=O)N/N=C/c1ccc([N+](=O)[O-])cc1 (configuration not stated)	none
